Here are results for nine compounds from ChEMBL document CHEMBL1130313, “1-[(omega-aminoalkyl)amino]-4-[N-(omega-aminoalkyl)carbamoyl]-9-oxo-9, 10-dihydroacridines as intercalating cytotoxic agents: synthesis, DNA binding, and biological evaluation” (J Med Chem, 1997).

Data set [1] concerns HT-29. The experiment in a line: Cytotoxic potency required to inhibit HT-29 cell growth by 50% after cell drug contact for 144 hrs. Format: functional, cell-based. As to conditions: Homo sapiens, HT-29, 144 h.
For data set [2], the system named is A2780. The experiment in a line: Cytotoxic potency required to inhibit A2780 cell growth by 50% after cell drug contact for 96 hrs. It is filed as functional, cell-based. As to conditions: Homo sapiens, A2780, 96 h. The method in brief: (§1)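 Human ovarian carcinoma (A2780, CH1, SKOV-3) or melanoma G-361 cells were plated at 100-5000 cells and allowed to adhere overnight. Aqueous drug at pH 7.0, diluted from DMSO stock, was applied at various concentrations for 96 h continuous exposure at 37 °C. Growth was measured by sulforhodamine B protein staining. IC50 is 50% growth inhibition versus untreated controls.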

Data set [3] has as its system CH1. The experiment in a line: Cytotoxic potency required to inhibit CH1 cell growth by 50%. As to conditions: Homo sapiens. Format: functional, cell-based. The method in brief: as §1
In data set [4] the test system is Calf thymus DNA. The experiment in a line: Inhibitory concentration against ethidium:calf thymus DNA (1.26:1) binding at pH 5. It is filed as nucleic-acid assay. As to conditions: Bos taurus. The method in brief:
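Ethidium displacement at pH 5: 1.26 μM ethidium bromide with 1 μM CT-DNA in 9.3 mM NaCl, 2 mM NaOAc, 0.1 mM EDTA. Drug (stock ~5 mM in DMSO) is added serially at 20 °C. Fluorescence is read with excitation 546 nm and emission 595 nm. C50 is the concentration reducing bound-ethidium fluorescence by 50%; mean of three.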

For data set [5], the system named is Nucleic Acid. The experiment in a line: Concentration required to give 50% fluorescence quenching of bound ethidium for [ethidium]: [poly(dA-dT)]2 DNA in ratio of 0.1:1 at pH 5. Format: nucleic-acid assay. In a few lines:
(§2)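 Q (quenching) assay at pH 5: DNA at 20 μM DNAp (CT-DNA, [poly(dA-dT)]2 or [poly(dG-dC)]2) with 2 μM ethidium bromide. Buffer is 9.3 mM NaCl, 2 mM NaOAc, 0.1 mM EDTA, 0.01 M ionic strength. Drug (stock ~5 mM in DMSO) is added serially at 20 °C. Fluorescence is read with excitation 546 nm and emission 595 nm. Q is the concentration halving bound-ethidium fluorescence; mean of three.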

The test system of data set [6] is G-361. Briefly: Cytotoxic potency required to inhibit G-361 cell growth by 50%. Format: functional, cell-based. The note with it: Homo sapiens. The method in brief:
as §1

Data set [7] concerns Calf thymus DNA. The experiment in a line: Inhibitory concentration against ethidium:Calf thymus DNA(0.1:1) binding at pH 5. Format: nucleic-acid assay. As to conditions: Bos taurus. The method in brief: as §2
Data set [8] deals with SK-OV-3. Briefly: Cytotoxic potency required to inhibit SKOV-3 cell growth 50%. It is filed as functional, cell-based. The note with it: Homo sapiens. The method in brief: as §1
Data set [9] deals with Calf thymus DNA. The experiment in a line: Inhibitory concentration against ethidium:Calf thymus DNA (1.26:1) binding at pH 7. Format: nucleic-acid assay. As to conditions: Bos taurus. The method in brief:
(§3)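 Ethidium displacement at pH 7: 1.26 μM ethidium bromide with 1 μM CT-DNA in 10 mM TES, 0.1 mM EDTA. Drug (stock ~5 mM in DMSO) is titrated in at 20 °C. Read-out is excitation 546 nm, emission 595 nm. C50 is the drug concentration cutting bound-ethidium fluorescence by 50%; mean of three determinations.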

The test system of data set [10] is L1210. The experiment in a line: Cytotoxic potency required to inhibit L1210 cell growth by 50% after cell drug contact for 48 hrs. The note with it: Mus musculus, L1210, 48 h. Format: functional, cell-based. The method in brief: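 Mouse L1210 leukemia cells at 5 × 10^4 cells/mL were exposed for 48 h at 37 °C to aqueous drug solutions (≤0.5% v/v DMSO). Surviving cells were counted by Coulter counter against drug-free controls to give IC50. Assays were done in duplicate.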

Data set [11] relates to Nucleic Acid. Briefly: Concentration required to give 50% fluorescence quenching of bound ethidium for [ethidium]: [(poly dG-dC)]2 DNA in ratio of 0.1:1 at pH 5. Format: nucleic-acid assay. In a few lines: as §2
Data set [12] can be described thus: Partition coefficient (logP). It is filed as physicochemical. As to conditions: octanol/water.
The subject of data set [13] is Calf thymus DNA. Briefly: Inhibitory concentration against ethidium:Calf thymus DNA(1.26:1) binding at pH 7. It is filed as nucleic-acid assay. The note with it: Bos taurus. In a few lines: as §3
For data set [14], the system named is CH1. Briefly: Cytotoxic potency against CH1 cell proliferation. Format: functional, cell-based. The note with it: Homo sapiens. The method in brief:
as §1

pIC50: −log10 of the molar value.

As usually defined, the pIC50 is −log10 of the IC50, conventionally taken in molar units. Lower therefore signals a high IC50. As usually defined, the logP is a log measure of how a compound divides between an organic and an aqueous phase.

For the compound `CN(C)CCNC(=O)c1ccc(NCCN(C)C)c2c(O)c3cc(O)ccc3nc12`, the pIC50 in data set [1] is 5.70; in [2], 7.29; in data set [3] it was 6.19; in data set [6], 6.52; in [8], 6.77; in [10] it was 6.85. In addition, the C50 was 2.2 µM in data set [4] and 0.37 µM in data set [9]. Further, the values for the Q in data set [5], in [7] and in [11] were 4.4 µM, 4.8 µM and 5.4 µM, respectively. Besides, the logP in [12] amounted to 4.77.

Regarding `CN(C)CCNC(=O)c1ccc(NCCN(C)C)c2c(O)c3cc([N+](=O)[O-])ccc3nc12`, the pIC50 is 6.72 in data set [1]; 7.38 in data set [2]; 6.76 in data set [3]; 5.74 in data set [6]; 6.68 in [8]; 6.34 in data set [10]. In addition, the figures for the C50 in data set [4] and in [9] were 0.61 µM and 0.17 µM, respectively. In addition, the Q is 1.8 µM in data set [5], 2.1 µM in data set [7] and 2.4 µM in [11]. In data set [12], the logP came out at 5.68.

Take `O=C(NCCNCCO)c1ccc(NCCNCCO)c2c(O)c3ccccc3nc12`: the pIC50 in data set [1] is under 4.64; in data set [2], 5.32; in data set [3], 6.78; in data set [6], 4.81; in data set [8], 4.67; in data set [10], 5.40. Besides, the C50 turned out to be 1.7 µM in [4] and 0.36 µM in data set [13]. In addition, the Q in data set [5] stood at 2.6 µM; in [7] it was 3.2 µM; in data set [11], 4.1 µM. The logP in data set [12] was 3.15.

For the compound `CN(C)CCNC(=O)c1ccc(NCCN(C)C)c2c(=O)c3ccccc3[nH]c12`, the pIC50 in [1] was 7.03; in data set [2], 7.82; in [6], 7.82; in [8] it was 6.40; in data set [10] it was 7.36; in data set [14], 7.70. The C50 amounted to 1.1 µM in [4] and 0.34 µM in [9]. Besides, the Q in data set [5] came to 3.1 µM; in [7] it was 3.3 µM; in data set [11], 3.5 µM. For the same compound, the logP in data set [12] worked out at 5.12.

Take `CN(C)CCNC(=O)c1ccc(NCCNCCO)c2c(O)c3ccccc3nc12`: the pIC50 is 6.85 in data set [1]; 7.77 in data set [2]; 7.80 in data set [3]; 6.55 in data set [6]; 6.77 in [8]; 7.46 in [10]. Besides, the results for the C50 in data set [4] and in data set [9] were 2 µM and 0.35 µM, respectively. In addition, the Q in data set [5] was found to be 3.8 µM; in data set [7], 4.2 µM; in data set [11], 4.7 µM. Moreover, the logP in data set [12] was found to be 4.09.

Regarding `CCN(CC)CCNC(=O)c1ccc(NCCN(CC)CC)c2c(O)c3ccccc3nc12`, the pIC50 in [1] is 5.24; in data set [2] it was 6.12; in data set [3] it was 5.90; in data set [6] it was 5.21; in [8], 5.62; in [10] it was 5.48. Besides, the C50 was found to be 20 µM in data set [4] and 2.3 µM in data set [9]. Moreover, the Q in [5] was determined as 19 µM; in data set [7] it was 27 µM; in [11], 36 µM. For the same compound, the logP in [12] worked out at 7.25.

`COc1ccc2nc3c(C(=O)NCCN(C)C)ccc(NCCN(C)C)c3c(O)c2c1`: the pIC50 in data set [1] is 6.30; in [2] it was 7.24; in data set [3] it was 6.31; in data set [6], 5.90; in [8], 6.38; in data set [10], 6.39. The results for the C50 in data set [4] and in data set [9] were 3.1 µM and 0.69 µM, respectively. Besides, the Q was determined as 5.3 µM in [5], 5.8 µM in data set [7] and 6.5 µM in [11]. In data set [12], the logP stood at 5.32.

Regarding `Cn1cc(NC(=O)c2cc(NC(=O)c3cc(NC=O)cn3C)cn2C)cc1C(=O)NCCC(=N)N`, the C50 was determined as 5 µM in [4] and 1.3 µM in data set [9]. The Q in data set [5] is 1.6 µM; in data set [7] it was 39.5 µM; in data set [11] it was 130 µM.

As to `O=C(NCCN1CCCCC1)c1ccc(NCCN2CCCCC2)c2c(O)c3ccccc3nc12`, the pIC50 is 6.35 in data set [1]; 7.62 in data set [2]; 5.92 in data set [3]; 6.17 in data set [6]; 6.21 in [8]; 5.92 in data set [10]. The C50 in data set [4] came out at 0.83 µM; in [9], 0.28 µM. For the same compound, the Q in [5] was 3.4 µM; in data set [7], 4.4 µM; in data set [11], 5.6 µM. Also, the logP in data set [12] came to 7.73.
